Series [1] can be described thus: Drug level in rhesus monkey ileac lymph node at 1 ml/day administered intravaginally for 7 days measured 48 hrs after final dose by LC-MS/MS analysis. Type of series: ADME, tissue-based, Macaca mulatta. The following applies: read-out: Drug uptake. In short, it runs like this:
(§1)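 Nine female macaques were sedated with ketamine (5–20 mg/kg) and given 1 ml/day of [14C]dapivirine gel (nominal 0.09 mg/ml, 15 μCi/ml) intravaginally once daily for 7 days. Three animals per time point were killed (iv pentobarbital, 65 mg/kg) at 1, 24 and 48 h after the final dose. Vaginal wall, ectocervix, and inguinal and iliac lymph nodes were assayed by LC-MS/MS (0.250–250 ng/g). Values below LLOQ were set to 0 for means.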

Series [2] is described as follows: Drug level in rhesus monkey ileac lymph node at 1 ml/day administered intravaginally for 7 days measured 24 hrs after final dose by LC-MS/MS analysis. The conditions noted are these: read-out: Drug uptake. Format: ADME, tissue-based, Macaca mulatta. The essentials:
as §1

Series [3] concerns Plasma. The series is described as follows: Drug level in rabbit plasma at 0.5 ml/day administered intravaginally for 7 days by liquid scintillation counting. The conditions noted are these: other, 168 h.
Series [4] can be described thus: Drug level in rhesus monkey vaginal tissue at 1 ml/day administered intravaginally for 7 days measured 48 hrs after final dose by LC-MS/MS analysis. The following applies: read-out: Drug uptake. Format: ADME, Macaca mulatta, Vagina. In short, it runs like this:
as §1

Series [5] in a line: Drug level in rhesus monkey vaginal tissue at 1 ml/day administered intravaginally for 7 days measured 24 hrs after final dose by LC-MS/MS analysis. Format: ADME, Macaca mulatta, Vagina. The conditions noted are these: read-out: Drug uptake. In short, it runs like this:
as §1

Series [6] is described as follows: Drug level in rhesus monkey vaginal tissue at 1 ml/day administered intravaginally 7 days measured 1 hr after final dose by LC-MS/MS analysis. The conditions noted are these: read-out: Drug uptake. Format: ADME, Macaca mulatta, Vagina. The essentials: as §1
The nature of series [7]: Drug level in rhesus monkey inguinal lymph node at 1 ml/day administered intravaginally for 7 days measured 48 hrs after final dose by LC-MS/MS analysis. Type of series: ADME, tissue-based, Macaca mulatta. The following applies: read-out: Drug uptake. In short, it runs like this:
as §1

Series [8] in a line: Drug level in rhesus monkey cervical tissue at 1 ml/day administered intravaginally for 7 days measured 1 hr after final dose by LC-MS/MS analysis. Format: ADME, Macaca mulatta. The conditions noted are these: read-out: Drug uptake. In short, it runs like this:
as §1

Series [9] in a line: Drug level in rhesus monkey inguinal lymph node at 1 ml/day administered intravaginally for 7 days measured 24 hrs after final dose by LC-MS/MS analysis. The conditions noted are these: read-out: Drug uptake. Type of series: ADME, tissue-based, Macaca mulatta. The essentials: as §1
The subject of series [10] is Plasma. The series is described as follows: Drug level in rhesus monkey plasma at 1 ml/day administered intravaginally for 7 days by LC-MS/MS analysis. Type of series: ADME, cell-free, Macaca mulatta. The conditions noted are these: other, 168 h, in the assay text read “liquid scintillation counting” for “LC-MS/MS analysis”.
A short description of series [11]: Drug level in rhesus monkey ileac lymph node at 1 ml/day administered intravaginally for 7 days measured 1 hr after final dose by LC-MS/MS analysis. Type of series: ADME, tissue-based, Macaca mulatta. The conditions noted are these: read-out: Drug uptake. In short, it runs like this:
as §1

A short description of series [12]: Drug level in rhesus monkey cervical tissue at 1 ml/day administered intravaginally for 7 days measured 48 hrs after final dose by LC-MS/MS analysis. Format: ADME, Macaca mulatta. The following applies: read-out: Drug uptake. The essentials: as §1
Series [13] is described as follows: Drug level in rhesus monkey inguinal lymph node at 1 ml/day administered intravaginally for 7 days measured 1 hr after final dose by LC-MS/MS analysis. Type of series: ADME, tissue-based, Macaca mulatta. The conditions noted are these: read-out: Drug uptake. In short, it runs like this: as §1
Series [14] can be described thus: Drug level in rabbit vaginal tissue at 0.5 ml/day administered intravaginally for 7 days measured 1 hr after final dose by […]. Type of series: ADME, Oryctolagus cuniculus, Vagina. The conditions noted are these: read-out: Drug uptake. The essentials:
(§2)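 Six female rabbits received 0.5 ml/day of [14C]dapivirine gel (nominal 0.09 mg/ml, 15 μCi/ml) intravaginally once daily for 7 days by feeding tube inserted about 6 cm, with a collar for about 8 h. Two rabbits per time point were killed at 1, 8 and 24 h after the final dose. PBS-rinsed vaginal wall and ectocervix were homogenized in 2:1 H2O-ACN and extracted with t-butylmethylether. A single LC-MS/MS run was used (0.250–250 ng/g; 10-point weighted quadratic calibration).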

The nature of series [15]: Drug level in rhesus monkey cervical tissue at 1 ml/day administered intravaginally for 7 days measured 24 hrs after final dose by LC-MS/MS analysis. The following applies: read-out: Drug uptake. Format: ADME, Macaca mulatta. In short, it runs like this: as §1
Series [16] is described as follows: Drug level in rabbit cervical tissue at 0.5 ml/day administered intravaginally for 7 days measured 24 hrs after final dose by […]. Type of series: ADME, Oryctolagus cuniculus. The following applies: read-out: Drug uptake. The essentials:
as §2

Experimental findings from ChEMBL document CHEMBL1255242, “Concentrations of dapivirine in the rhesus macaque and rabbit following once daily intravaginal administration of a gel formulation of [14C]dapivirine for 7 days” (Antimicrob Agents Chemother, 2008) are described below.

Regarding `Cc1cc(C)c(Nc2ccnc(Nc3ccc([14C]#N)cc3)n2)c(C)c1` [[14C]DAPIVIRINE], the concentration at 48 h came to 1.16 ng/g in series [1], 515 ng/g in series [4], 0.48 ng/g in series [7] and 81 ng/g in series [12]. For the same molecule, the concentration at 24 h in series [2] was 11.6 ng/g; in [5], 1160 ng/g; in series [9], 1.77 ng/g; in series [15], 271 ng/g; in series [16], at least 2.5 ng/g. For the same molecule, the Drug uptake in series [3] was 246 dpm/ml; in series [10], “<= 83 dpm/ml”. Further, the concentration at 1 h is 4260 ng/g in [6]; 2400 ng/g in series [8]; 14.9 ng/g in [11]; 10.6 ng/g in [13]; above 3000 ng/g in [14].
